Test results: ChEMBL document CHEMBL1127409 (J Med Chem, 1994)

What was measured:
[1] = test system: Glutamate NMDA receptor (Mus musculus); experiment: In vivo inhibition of NMDA-induced seizures
Glutamate NMDA receptor [2] = experiment: Affinity for the glycine binding site of NMDA receptor by inhibition of [3H]5,7-dichlorokynurenic acid ([3H]DCKA) binding to rat brain synaptic membrane
Glutamate NMDA receptor [3] = experiment: The compound was tested for its functional antagonism of the NMDA receptor by using [3H]-MK-801 as radioligand
Glutamate NMDA receptor [4] = experiment: The compound was tested for its affinity for the glutamic acid binding site of the NMDA receptor by using [3H]CGP-39653 as radioligand; format: protein-complex assay
Procedure, shortened: (§1)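 Selectivity radioligand binding, run like the [3H]DCKA assay on rat brain synaptic membranes. [3H]CGP-39653 labels the NMDA glutamic acid site; [3H]AMPA and [3H]kainic acid label non-NMDA receptors.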

[5] = The compound was tested for its affinity for the glutamic acid binding site of the non-NMDA receptor by using [3H]-kainic acid as radioligand; parameters: species or system Rattus norvegicus
Procedure, shortened: as §1

[6] = The compound was tested for its affinity for the glutamic acid binding site of the non-NMDA receptor by using [3H]AMPA as radioligand; parameters: species or system Rattus norvegicus
Procedure, shortened: as §1

SMILES	Ki (Glutamate NMDA receptor [2]) [nM]	other results
O=C(O)C[C@H]1CCc2cc(Br)cc3[nH]c(=O)c(=O)n1c23	9.6	–
O=c1[nH]c2cc(Br)cc3c2n(c1=O)CCC3	710	–
O=C(O)CC1CCc2cc(Br)cc3[nH]c(=O)c(=O)n1c23 (stereo not drawn)	9.9	IC50 (Glutamate NMDA receptor [3]): 4100 nM; IC50 (Glutamate NMDA receptor [4]): > 30000 nM; IC50 [5]: > 30000 nM; ED50 [1]: 64 mg/kg; IC50 [6]: 4600 nM
O=C(O)C1CCc2cc(Br)cc3[nH]c(=O)c(=O)n1c23 (stereo not drawn)	30	–
O=C(O)C1Cc2cc(Br)cc3[nH]c(=O)c(=O)n1c23 (stereo not drawn)	83	–
O=C(C[C@@H]1CCc2cc(Br)cc3[nH]c(=O)c(=O)n1c23)Nc1ccccc1	0.96	–
O=C(Nc1ccccc1)C1CCc2cc(Br)cc3[nH]c(=O)c(=O)n1c23 (stereo not drawn)	2100	–
O=C(NCC1Cc2cc(Br)cc3[nH]c(=O)c(=O)n1c23)c1ccccc1 (stereo not drawn)	> 2000	–
O=C(O)CCC1CCc2cc(Br)cc3[nH]c(=O)c(=O)n1c23 (stereo not drawn)	38	–
O=C(NCC1Cc2cc(Br)cc3[nH]c(=O)c(=O)n1c23)Nc1ccccc1 (stereo not drawn)	430	–

More lines, main results first:

Ki (Glutamate NMDA receptor [2]) [nM]	SMILES	other results
2.3	O=C(O)C[C@@H]1CCc2cc(Br)cc3[nH]c(=O)c(=O)n1c23	ED50 [1]: 26 mg/kg
930	O=C(Nc1ccccc1)C1Cc2cc(Br)cc3[nH]c(=O)c(=O)n1c23 (stereo not drawn)	–
170	O=C(CC1Cc2cc(Br)cc3[nH]c(=O)c(=O)n1c23)Nc1ccccc1 (stereo not drawn)	–
2.6	O=C(CC1CCc2cc(Br)cc3[nH]c(=O)c(=O)n1c23)Nc1ccccc1 (stereo not drawn)	IC50 (Glutamate NMDA receptor [3]): 1700 nM; IC50 (Glutamate NMDA receptor [4]): > 25000 nM; IC50 [5]: > 25000 nM; IC50 [6]: 4600 nM
40	O=C(O)c1cc(O)c2c(Cl)cc(Cl)cc2n1	–
480	O=C(NCC1CCc2cc(Br)cc3[nH]c(=O)c(=O)n1c23)Nc1ccccc1 (stereo not drawn)	–
320	O=C(CCC1CCc2cc(Br)cc3[nH]c(=O)c(=O)n1c23)Nc1ccccc1 (stereo not drawn)	–
160	Oc1nc2cc(Cl)c(Cl)cc2nc1O [2,3-DIHYDROXY-6,7-DICHLOROQUINOXALINE]	–
> 3000	O=c1[nH]c2cc(Br)cc3c2n(c1=O)CC3	–
7.3	O=C(O)CC1Cc2cc(Br)cc3[nH]c(=O)c(=O)n1c23 (stereo not drawn)	–
2	O=C(Nc1ccccc1)N[C@H]1C[C@H](C(=O)O)Nc2cc(Cl)cc(Cl)c21	–
82	O=C(C[C@H]1CCc2cc(Br)cc3[nH]c(=O)c(=O)n1c23)Nc1ccccc1	–
190	O=C(NCC1CCc2cc(Br)cc3[nH]c(=O)c(=O)n1c23)c1ccccc1 (stereo not drawn)	–
